Screens as filed in PubChem.
Only some compounds are listed: those with a hit (about 3.7% of all), similar ones and a draw of the others.
KCNK9 inh: KCNK9 potassium channel inhibitors, primary screen, HEK293 cells, thallium flux | B-score at 10 µM | AID 488922, 2010 | Potassium channel subfamily K member 9 (Homo sapiens), Q9NPC2 | 310,000 compounds, 1.2% hits | FluxOR thallium flux fluorescence; active compounds read low;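 active means ratio B-score over 3 SD below the library mean, with starting fluorescence within 5 SD of its mean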;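 further: negative B-score means less thallium flux so channel inhibition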
Kir21 inh: inhibitors of mouse Kir2.1 inward-rectifier potassium channel. Inward rectifier potassium channel 2 (Mus musculus), P35561. HEK293-Kir2.1, FluxOR thallium flux fluorescence; active compounds read low. B-score at 10 µM. 310,000 compounds, 0.85% hits. AID 1672, 2009;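 active means fluorescence ratio B-score at or below minus 3 SD of library scores, with starting-brightness B-score within 2 SD, cut at about -4.2 in these data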;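 further: channel flux triggered by added potassium and thallium sulfate stimulus; B-score of peak minus minimum fluorescence over baseline after thallium stimulus; more negative B-score means stronger Kir2.1 block with less thallium influx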
hERG rescue: hERG rescue from dofetilide block, primary screen, cell-based, CHO-hERG, FluxOR thallium flux, dofetilide IC70; Voltage-gated inwardly rectifying potassium channel KCNH2 (Homo sapiens), Q12809; dofetilide IC70 present; activation (rescue from dofetilide block), less the hit threshold, % at 10 µM; 310,000 compounds, 0.51% hits; AID 1511, 2009;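 active means activation above the mean of controls blocked by dofetilide plus 5 SD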;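 further: thallium influx through hERG after potassium depolarization seen as dye fluorescence rise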
KCNQ1 pot: potentiators or activators of KCNQ1 channel, primary screen, cell-based, thallium flux, high-throughput. Potassium voltage-gated channel subfamily KQT member 1 (Homo sapiens), P51787. CHO-K1 KCNQ1, thallium flux FluxOR fluorescence; active compounds read high. B-score at 10 µM. 310,000 compounds, 0.35% hits;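 active means fluorescence ratio B-score, a plate-corrected score, at least three library SD, with initial intensity B-score within 5 SD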
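Test system: CHO-K1 cells stably expressing KCNQ1 / Medium: assay buffer / Also added: depolarizing K+/Tl+ stimulus, K2SO4 and Tl2SO4 each 12.5 mM in 5x stock / Incubation: 90 min dye loading and 20 min compound exposure, both at room temperature / Signal: thallium influx via FluxOR fluorescence, kinetic imaging / Evaluation: B score of baseline-normalized fluorescence ratio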
KCNQ1 inh: inhibitors of human KCNQ1 channel, primary screen, cell-based, thallium flux, high-throughput | CHO-K1 KCNQ1, FluxOR thallium flux fluorescence; active compounds read high | B-score at 10 µM | 310,000 compounds, 1.3% hits | AID 2642, 2010;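 active means compounds whose thallium flux B-score, printed positive for inhibition, exceeds three library SD while starting fluorescence stays within three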;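 further: channel opened by potassium depolarization with thallium stimulus after 20 min compound exposure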
KCNK3 inh: human KCNK3 channel inhibitors, primary screen, CHO cells, FluxOR thallium flux, B-score; Potassium channel subfamily K member 3 (Homo sapiens), O14649; B-score at 10 µM; 340,000 compounds, 0.84% hits; AID 602410, 2012; FluxOR fluorescence; active compounds read low;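 active means B-score under library mean minus 4 SD, starting fluorescence ratio at most library mean plus 5 SD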;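 further: more negative B-score means stronger inhibition of thallium flux through KCNK3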
KCNK3 confirm: retest of human KCNK3 channel inhibitors, confirmation, CHO cells, FluxOR thallium flux, triplicate. FluxOR fluorescence; 0% buffer, 100% carvedilol maximal block. 2,400 compounds, 99% hits. shares compounds with KCNK3 inh. ratio percent of control, % at 10 µM;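 active means ratio percent of control, averaged over triplicates, above buffer control mean plus 5 SD, cut at about 64% in these data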;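 further: ratio is the fluorescence rise from min to max over baseline after thallium stimulus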
KCNK3 noninduced: thallium flux inhibition in non-induced cells, primary screen, counter-screen for KCNK3 inhibitor project, cell-based, non-induced KCNK3 line, FluxOR thallium, triplicate; AID 651747, 2012; non-induced KCNK3 parental cells; active compounds read low; thallium flux ratio (lower = more inhibition) at 10 µM; shares compounds with KCNK3 inh; 2,400 compounds, 40% hits;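 active means thallium flux ratio, averaged over three wells, more than 5 SD below the buffer control mean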;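 further: host cells are CHO cells without KCNK3 induction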
Large screens that a line does not name were inactive (follow-up assays come after a bar, where shown).

CCCOc1cc(C)c(Cl)cc1S(=O)(=O)N(CC)CC	KCNK3 inh -11 | KCNK3 confirm 99 | KCNK3 noninduced inactive
CCCCN1C(=O)c2cccc3cc(O)cc(c23)C1=O	none
O=C(Cn1c(CO)nc2ccccc21)Nc1cc(C(F)(F)F)ccc1N1CCOCC1	KCNK3 inh -10.2 | KCNK3 confirm 65.7 | KCNK3 noninduced inactive
CC(C)NC(=O)N(C)C[C@H]1Oc2ccc(NC(=O)NC3CCCCC3)cc2C(=O)N([C@H](C)CO)C[C@@H]1C	none (no result: KCNK9 inh, Kir21 inh, hERG rescue, KCNQ1 pot, KCNQ1 inh)
CCOC(=O)c1ccc(NC(=O)COc2ccc(CNCCO)cc2OCC)cc1	none
COc1ccc(S(=O)(=O)Oc2ccc3cccc(N)c3c2)cc1	KCNK3 inh -9.1 | KCNK3 confirm 101 | KCNK3 noninduced inactive
CCCn1c(Oc2ccccc2)nc2c1c(=O)n(C)c(=O)n2C	none
COc1ccc(OC)c(NC(=O)C2CCN(S(=O)(=O)c3ccc4c(c3)CC(C)N4C(C)=O)CC2)c1 (stereo not drawn)	none
CC(C)OC(=O)NC(c1ccccc1)C(Cl)(Cl)Cl (stereo not drawn)	none
O=C1Nc2ccc(Br)cc2C12NNc1ccccc1O2 (stereo not drawn)	none
COc1ccccc1C(=O)Nc1c(C(=O)N(CCN(C)C)Cc2ccco2)oc2ccccc12	KCNK3 inh -11 | KCNK3 confirm 125 | KCNK3 noninduced 0.14
CC1(C)OC(=O)N(NCc2ccccc2)C1(C)O (stereo not drawn)	none
Clc1ccc(C2Nc3cccc4cccc(c34)N2)cc1Cl	none
CCOC(=O)c1c(NC(=O)Cn2c(C)nc3ccccc32)sc2c1CCC2	KCNK3 inh -9.4 | KCNK3 confirm 102 | KCNK3 noninduced inactive
COc1ccc(NC(=O)C2CCCN(CCCc3ccccc3)C2)cc1OCC(C)C (stereo not drawn)	KCNK3 inh -9.8 | KCNK3 confirm 99 | KCNK3 noninduced inactive
Cc1cccn2c(=O)c3cc(C(=O)NC4CCCC4)c(=N)n(Cc4ccc(F)cc4)c3nc12	none
CCCCc1cc(=O)oc2c(C)c(OCC(=O)N3CCC(C(=O)O)(c4ccccc4)CC3)ccc12	none
O=C(c1cc2c(ccc3ccccc32)o1)N1CCCCC1	KCNK3 inh -9.12 | KCNK3 confirm 83.7 | KCNK3 noninduced inactive
c1ccc(CN(Cc2ccco2)C(c2ccncc2)c2nnnn2C2CCCC2)cc1 (stereo not drawn)	none
Cc1ccc(OCCOC(=O)c2c(-c3ccccc3)noc2C)cc1	KCNK9 inh -6.7, KCNK3 inh -8.8 | KCNK3 confirm 101 | KCNK3 noninduced inactive
CCc1ccc(CN2CCC(n3nccc3NC(=O)c3ccccc3)CC2)o1	none
C(=C/c1nccc2c1[nH]c1ccccc12)/c1ccc2c(c1)OCO2	KCNK3 inh -11 | KCNK3 confirm 99 | KCNK3 noninduced inactive
COc1ccccc1NC(=O)Cc1coc2cc(C)ccc12	none
